According to ChEMBL document CHEMBL3352359, “Cycloartane triterpenoids and their glycosides from the rhizomes of Cimicifuga foetida” (J Nat Prod, 2014):

How the values were obtained:
Type in all cases: functional, cell-based
[1] = Cytotoxicity against human HL60 cells after 48 hrs by MTT assay; conditions: HL-60, 48 h
In short: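 HL-60 suspension cells were grown in DMEM with 10% FBS at 37 °C under 5% CO2. They were seeded at 1 × 10^5 cells/mL in 96-well plates just before compound addition, then exposed in triplicate to graded concentrations for 48 h, with cisplatin as positive control. MTT absorbance was read at 570 nm against 630 nm reference. IC50 was calculated by the Reed–Muench method.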

[2] = system: HeLa; assay: Cytotoxicity against human HeLa cells after 48 hrs by MTT assay
In short: (§1)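 Adherent cells grown in DMEM with 10% FBS at 37 °C under 5% CO2. Cells were seeded in 96-well plates and left 12 h to attach, then exposed in triplicate to a range of compound concentrations for 48 h, with cisplatin as positive control. MTT read-out was absorbance at 570 nm (reference 630 nm). IC50 was derived by the Reed–Muench method.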

[3] = Cytotoxicity against human SMMC-7721 cells after 48 hrs by MTT assay; conditions: SMMC-7721, 48 h; in short: as §1
[4] = system: MCF7; assay: Cytotoxicity against human MCF7 cells after 48 hrs by MTT assay; conditions: MCF7, 48 h; in short: as §1
[5] = Cytotoxicity against human H460 cells after 48 hrs by MTT assay; conditions: NCI-H460, 48 h; in short: as §1

Row | SMILES | IC50 [1] [µM] | IC50 [2] [µM] | IC50 [3] [µM] | IC50 [4] [µM] | IC50 [5] [µM]
1 | C[C@H](CC(=O)[C@H](O)C(C)(C)O)[C@H]1C(=O)C[C@@]2(C)C3=CC[C@@H]4C(=CC[C@H](O)C4(C)C)CC3=CC[C@]12C | > 10 | > 10 | > 10 | > 10 | > 10
2 | C[C@H](CC(=O)[C@@H](O)C(C)(C)O)[C@H]1C(=O)C[C@@]2(C)C3=CC[C@@H]4C(=CC[C@H](O)C4(C)C)CC3=CC[C@]12C | > 10 | > 10 | > 10 | > 10 | > 10
3 | C[C@H](CC(=O)[C@H](O)C(C)(C)O)[C@H]1C(=O)C[C@@]2(C)C3=CC[C@H]4C(C)(C)[C@@H](O[C@@H]5OC[C@@H](O)[C@H](O)[C@H]5O)CC[C@]4(O)CC3=CC[C@]12C | > 10 | > 10 | > 10 | > 10 | > 10
4 | C[C@H](CC(=O)[C@H](O)C(C)(C)O)[C@H]1C(=O)C[C@@]2(C)C3=CC[C@H]4C(C)(C)[C@@H](O[C@@H]5OC[C@@H](O)[C@H](O)[C@H]5O)CC[C@@]4(O)CC3=CC[C@]12C | > 10 | > 10 | > 10 | > 10 | > 10
5 | C[C@H](CC(=O)[C@@H]1OC1(C)C)[C@H]1C(=O)C[C@@]2(C)C3=CC[C@H]4C(C)(C)[C@@H](O[C@@H]5OC[C@@H](O)[C@H](O)[C@H]5O)CC[C@]4(O)CC3=CC[C@]12C | > 10 | > 10 | > 10 | > 10 | > 10
6 | C[C@H](CC(=O)[C@@H]1OC1(C)C)[C@H]1C(=O)C[C@@]2(C)C3=CC[C@H]4C(C)(C)[C@@H](O[C@@H]5OC[C@@H](O)[C@H](O)[C@H]5O)CC[C@@]4(O)CC3=CC[C@]12C | > 10 | > 10 | > 10 | > 10 | > 10
7 | CC(=O)O[C@@H]1C[C@@]23C[C@@]24CC[C@H](O[C@@H]2OC[C@@H](O)[C@H](O)[C@H]2O)C(C)(C)[C@@H]4CC[C@H]3[C@]2(C)C[C@@H]3O[C@](O)(C(=O)C(C)C)C[C@@H](C)[C@@H]3[C@@]12C | > 10 | > 10 | > 10 | > 10 | > 10
8 | CC(=O)O[C@@H]1C[C@@]23C[C@@]24CC[C@H](O[C@@H]2OC[C@@H](O)[C@H](O)[C@H]2O)C(C)(C)[C@@H]4CC[C@H]3[C@]2(C)C[C@@H]3OC(C(O)C(C)(C)O)=C[C@@H](C)[C@@H]3[C@@]12C (stereo not given in full) | > 10 | > 10 | > 10 | > 10 | > 10
9 | CC(=O)O[C@@H]1C[C@@]23C[C@@]24CC[C@H](O[C@@H]2OC[C@@H](O)[C@H](O)[C@H]2O)C(C)(C)[C@@H]4CC[C@H]3[C@]2(C)C[C@@H]3O[C@]4(O)[C@H](OC(C)(C)[C@@H]4O)[C@@H](C)[C@@H]3[C@@]12C | > 10 | > 10 | > 10 | > 10 | > 10
10 | C[C@@H]1C[C@H]2O[C@@]3(O[C@@H]2C(C)(C)O)[C@H](O)[C@@]2(C)[C@@H]4CC[C@H]5C(C)(C)[C@@H](O[C@@H]6OC[C@@H](O)[C@H](O)[C@H]6O)CC[C@@]56C[C@@]46C[C@@H](O)[C@]2(C)[C@@H]13 | > 10 | > 10 | > 10 | > 10 | > 10
11 | CC(=O)O[C@@H]1[C@@H](O)[C@H](O[C@H]2CC[C@]34C[C@]35CC[C@]3(C)[C@H]6[C@H](C)C[C@H]7O[C@@]6(O[C@@H]7C(C)(C)OC(C)=O)[C@H](O)[C@@]3(C)[C@@H]5CC[C@H]4C2(C)C)OC[C@H]1O | > 10 | > 10 | 5.5 | > 10 | > 10
12 | CC(=O)O[C@@H]1CO[C@@H](O[C@H]2CC[C@]34C[C@]35CC[C@]3(C)[C@H]6[C@H](C)C[C@H]7O[C@@]6(O[C@@H]7C(C)(C)OC(C)=O)[C@H](O)[C@@]3(C)[C@@H]5CC[C@H]4C2(C)C)[C@H](O)[C@H]1O | > 10 | > 10 | 6.3 | > 10 | > 10
13 | C=C(C)[C@@H](O)C(=O)C[C@@H](C)[C@H]1C(=O)C[C@@]2(C)C3=CC[C@H]4C(C)(C)[C@@H](O[C@@H]5OC[C@@H](O)[C@H](O)[C@H]5O)CC[C@@]45C[C@]35[C@@H](O)C[C@]12C | > 10 | > 10 | > 10 | > 10 | > 10
14 | CC(=O)O[C@@H]1C[C@@]23C[C@@]24CC[C@H](O[C@@H]2OC[C@@H](O)[C@H](O)[C@H]2O)C(C)(C)[C@@H]4CC[C@H]3[C@]2(C)[C@@H](O)[C@]34O[C@H](C[C@@H](C)[C@@H]3[C@@]12C)[C@@H](C(C)(C)O)O4 | > 10 | > 10 | > 10 | > 10 | > 10
15 | CC(=O)O[C@@H]1C[C@@]23C[C@@]24CC[C@H](O[C@@H]2OC[C@@H](O)[C@H](O)[C@H]2O)C(C)(C)[C@@H]4CC[C@H]3[C@]2(C)C[C@@H]3O[C@@]4(C[C@@H](C)[C@@H]3[C@@]12C)OC[C@]1(C)O[C@H]41 | > 10 | > 10 | > 10 | > 10 | > 10
16 | CC(=O)O[C@@H]1C[C@@]23C[C@@]24CC[C@H](O[C@@H]2OC[C@@H](O)[C@H](O)[C@H]2O)C(C)(C)[C@@H]4CC[C@H]3[C@]2(C)C[C@@H]3O[C@]4(C[C@@H](C)[C@@H]3[C@@]12C)O[C@H](O)[C@@]1(C)O[C@@H]41 [ACTEIN] | > 10 | > 10 | > 10 | > 10 | > 10
